Screening data deposited in PubChem by Johns Hopkins Ion Channel Center.
Rows were chosen to be rich in hits. Some 2.3% of all compounds tested hit in one or more screens of this group.
TRPC4 act – TRPC4 (mouse) channel activation. B-score at 10 µM. AID 2237. 310,000 compounds, 0.49% hits. HEK293 TRPC4beta/mu-opioid, Fluo4 calcium fluorescence; active compounds read high. Q9QUQ5;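 active = B-score above 5 SD of library B-scores, and initial fluorescence ratio not above library mean plus 5 SD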;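 also: positive B-score marks a calcium rise read as TRPC4 activation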
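Assay system: HEK293 stable line with TRPC4beta plus mu-opioid receptor. Times: dye 45 min RT, read 110 s. Measured by: kinetic Fluo4 calcium fluorescence. Measure: B score of integrated ratio. Controls: assay buffer as low control, maximal DAMGO as high control.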
TRPC6 inh – inhibitors of mouse TRPC6 channel. 310,000 compounds, 1.1% hits. Q61143. B-score at 10 µM. HEK293-TRPC6, membrane potential dye, ACh-evoked depolarization; active compounds read low;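 active = B-score under library mean minus 3 SD, initial fluorescence not abnormally high, positive integrated signal ratio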;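 also: B-score derived from integrated fluorescence ratio over the kinetic read; more negative B-score means stronger inhibition of depolarization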
Target sequence (Q61143 whole entry, looked up): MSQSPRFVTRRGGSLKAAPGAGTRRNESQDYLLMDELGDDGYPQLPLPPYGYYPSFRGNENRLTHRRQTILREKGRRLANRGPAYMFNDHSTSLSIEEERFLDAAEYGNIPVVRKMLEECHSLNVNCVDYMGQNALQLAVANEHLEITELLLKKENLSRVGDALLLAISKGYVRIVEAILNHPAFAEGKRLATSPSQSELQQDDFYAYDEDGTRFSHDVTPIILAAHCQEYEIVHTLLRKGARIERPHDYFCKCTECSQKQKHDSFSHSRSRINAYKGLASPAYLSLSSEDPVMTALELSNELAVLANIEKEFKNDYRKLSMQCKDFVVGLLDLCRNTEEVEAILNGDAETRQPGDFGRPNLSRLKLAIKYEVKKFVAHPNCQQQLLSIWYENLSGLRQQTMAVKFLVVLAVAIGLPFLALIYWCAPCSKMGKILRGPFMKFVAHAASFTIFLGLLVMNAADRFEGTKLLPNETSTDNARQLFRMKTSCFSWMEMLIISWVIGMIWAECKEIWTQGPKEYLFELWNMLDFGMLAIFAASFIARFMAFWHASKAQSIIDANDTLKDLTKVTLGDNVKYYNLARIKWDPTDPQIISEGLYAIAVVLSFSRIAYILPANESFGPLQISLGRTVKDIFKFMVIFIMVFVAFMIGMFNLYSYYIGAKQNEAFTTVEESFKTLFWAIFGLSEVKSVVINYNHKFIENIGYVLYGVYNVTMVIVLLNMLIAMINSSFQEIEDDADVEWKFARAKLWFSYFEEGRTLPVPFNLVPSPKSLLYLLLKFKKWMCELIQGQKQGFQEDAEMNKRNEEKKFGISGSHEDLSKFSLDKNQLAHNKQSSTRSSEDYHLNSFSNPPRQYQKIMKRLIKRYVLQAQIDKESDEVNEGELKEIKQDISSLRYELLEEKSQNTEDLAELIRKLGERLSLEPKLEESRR
TRPC4 potent – allosteric potentiators of mouse TRPC4 channel | HEK293 TRPC4beta/mu-opioid, DAMGO EC20, Fluo-4 Ca2+ flux; active compounds read high | B-score at 10 µM | 310,000 compounds, 0.42% hits;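 active = B-score of calcium response area above 5 SD of library B-scores, with initial fluorescence ratio within 5 SD of library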
TRPC4 inh – TRPC4 (mouse) channel inhibition; HEK293 TRPC4beta/mu-opioid, DAMGO-evoked Fluo4 calcium flux; active compounds read low; B-score at 10 µM; AID 2247; 300,000 compounds, 0.39% hits;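 active = B-score over 3 SD under the library average, no early fluorescence shift, positive overall ratio signal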
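System: stable TRPC4beta/mu-opioid receptor HEK293 cells; Dosing: single-point compound dosing; Measured by: Fluo4 Ca2+ flux fluorescence; Read-out basis: per-well B score of integrated baseline-normalized Fluo4 ratio.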
TRPC6 activator – mouse TRPC6 channel activation; 310,000 compounds, 0.13% hits; AID 2550; HEK293-TRPC6 membrane potential dye fluorescence; active compounds read high; Q61143; B-score at 10 µM;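 active = B-score of the integrated fluorescence ratio above library mean plus 3 SD, and starting fluorescence ratio within library mean plus 5 SD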;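 also: higher score means more depolarization so channel activation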
HEK293 MPD ctr – checks TRPC6 modulator effects in parental HEK293 cells | shares compounds with TRPC6 inh | membrane potential dye fluorescence | membrane potential signal change, % at 10 µM | 2,400 compounds, 51% hits;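 active = membrane potential signal moves up or down beyond 5 SD from buffer-only wells, on both duplicate plates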
HEK293 MPD ctr 2 – second check of TRPC6 modulator effects in parental HEK293 cells; shares compounds with TRPC6 inh; membrane potential dye fluorescence; after compound, maximal acetylcholine stimulation; inhibition, % at 10 µM; 2,400 compounds, 14% hits; AID 488926;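 active = membrane potential signal drops by more than 5 SD from the mean control signal, in both duplicate plates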
TRPC4/MOR mod – tests whether TRPC6 modulators also affect mouse TRPC4; percent change from control (negative = decrease, positive = increase), % at 10 µM; shares compounds with TRPC6 inh; AID 488927; 2,400 compounds, 69% hits; HEK293 TRPC4/mu-opioid, membrane potential fluorescence;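 active = membrane potential signal moved up or down beyond 5 SD of buffer control wells, in both duplicate plates, actives on both sides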
TRPC4 ctr inh 2 – mouse TRPC4 off-target activity of TRPC6 modulators, second screen; inhibition, % at 10 µM; 2,400 compounds, 55% hits; HEK293 TRPC4/mu-opioid, membrane potential dye fluorescence; stimulated with maximal-effect DAMGO; shares compounds with TRPC6 inh;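 active = drop in membrane potential signal beyond 5 SD of the control wells in both duplicate plates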;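 also: TRPC4 counter screen for TRPC6 hits run under conditions tuned for TRPC6 not TRPC4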
TRPC6 block conf – confirmation of mouse TRPC6 inhibitors; shares compounds with TRPC6 inh; HEK293-TRPC6, membrane potential dye, ACh-evoked depolarization; inhibition, % at 10 µM; 3,300 compounds, 43% hits;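 active = fluorescence ratio falls more than 5 SD below the full-stimulation control mean, in both duplicate runs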;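 also: integrated fluorescence ratio of peak minus minimum over baseline after agonist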
TRPC6 act confirm – confirmation of mouse TRPC6 activators; 2,800 compounds, 11% hits; HEK293-TRPC6 membrane potential dye fluorescence, FDSS; shares compounds with TRPC6 inh; AID 488961; activation, % at 10 µM;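 active = ratio signal rise beyond 5 SD above unstimulated control wells' mean, seen in both duplicate runs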
Hits are given with their value.

`O=C(Cn1nnc(-c2ccccc2F)n1)Nc1ccc2c(c1)OCCO2` gave TRPC4 act inactive, TRPC6 inh inactive, TRPC4 potent inactive, TRPC4 inh inactive and TRPC6 activator inactive.
Screening CCOC1(C)OCC(=O)[C@]2(CCC3C4CCC5=CC(=O)C=CC5(C)C4C(=O)CC32C)O1 (stereo partly drawn) returned TRPC4 act inactive, TRPC6 inh inactive, TRPC4 potent inactive, TRPC4 inh inactive and TRPC6 activator inactive.
Cn1c(=O)n(Cc2ccco2)c(=N)c2c3c(sc21)CCC3 was read as TRPC4 act inactive, TRPC6 inh -7.1, TRPC4 potent inactive, TRPC4 inh inactive, TRPC6 activator inactive, HEK293 MPD ctr -184%, HEK293 MPD ctr 2 inactive, TRPC4/MOR mod -32%, TRPC4 ctr inh 2 46%, TRPC6 block conf 36% and TRPC6 act confirm inactive.
For CC(OC(=O)c1cccs1)C(=O)NCC1CCCO1 (stereo not drawn) the results were TRPC4 act inactive, TRPC6 inh inactive, TRPC4 potent inactive, TRPC4 inh inactive and TRPC6 activator inactive.
Screening NCCCCCc1nnc(SC/C=C/c2ccccc2)o1 returned TRPC4 act inactive, TRPC6 inh -5.5, TRPC4 potent inactive, TRPC4 inh inactive, TRPC6 activator inactive, HEK293 MPD ctr 102%, HEK293 MPD ctr 2 inactive, TRPC4/MOR mod 18%, TRPC4 ctr inh 2 inactive and TRPC6 block conf inactive.
`COCCNC(=O)c1c(C)cc(C)cc1C` gave TRPC4 act inactive, TRPC6 inh inactive, TRPC4 potent inactive, TRPC4 inh inactive and TRPC6 activator inactive.
Cc1ccc(NC(=O)COc2ccccc2CNC(C)(C)CC(C)(C)C)cc1 was read as TRPC4 act inactive, TRPC6 inh inactive, TRPC4 potent inactive, TRPC4 inh inactive, TRPC6 activator 14, HEK293 MPD ctr 296%, HEK293 MPD ctr 2 inactive, TRPC4/MOR mod 71%, TRPC4 ctr inh 2 inactive, TRPC6 block conf inactive and TRPC6 act confirm 176%.
Screening COCCCN1C(=O)c2ccc(C(=O)NCCc3ccccc3)cc2C1=O returned TRPC4 act inactive, TRPC6 inh inactive, TRPC4 potent inactive, TRPC4 inh inactive and TRPC6 activator inactive.
Screening N=c1c(C(=O)NCC2CCCO2)cc2c(=O)n3ccccc3nc2n1Cc1cccnc1 (stereo not drawn) returned TRPC4 act inactive, TRPC6 inh -7.5, TRPC4 potent inactive, TRPC4 inh inactive, TRPC6 activator inactive, HEK293 MPD ctr inactive, HEK293 MPD ctr 2 84%, TRPC4/MOR mod -100%, TRPC4 ctr inh 2 33%, TRPC6 block conf 50% and TRPC6 act confirm inactive.
For O=C1Nc2cc(C(=O)N3CCN(c4ccccc4F)CC3)ccc2NC1CSCc1ccccc1F (stereo not drawn) the results were TRPC4 act inactive, TRPC6 inh inactive, TRPC4 potent inactive, TRPC4 inh inactive and TRPC6 activator inactive.
Cc1ccc(N2CC(O)(c3cccs3)[N+]3=C2CCCC3)cc1 (stereo not drawn) was read as TRPC4 act inactive, TRPC6 inh -5.2, TRPC4 potent inactive, TRPC4 inh inactive, TRPC6 activator inactive, HEK293 MPD ctr 104%, HEK293 MPD ctr 2 inactive, TRPC4/MOR mod 16%, TRPC4 ctr inh 2 38% and TRPC6 block conf inactive.
